Source: ChEMBL document CHEMBL1759943, “Design and synthesis of novel enhanced water soluble hydroxyethyl analogs of combretastatin A-4” (Bioorg Med Chem Lett, 2011)
In brackets after ≈: the same amount, converted by molar mass. Blank lines part the entries; values can stand above or below the molecule they belong to.

Tests used:
B16 = assay: Antiproliferative activity against mouse B16 cells after 72 hrs by MTT assay; format: functional, cell-based; conditions: B16, 72 h
Procedure, shortened: (§1)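 Murine L1210 lymphoma and B16 melanoma cells in culture were given 72-h continuous exposure to compound, and viability was read by MTT assay. IC50 was taken as the readout.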

L1210 [1] = assay: Antiproliferative activity against mouse L1210 cells after 72 hrs by MTT assay; format: functional, cell-based; conditions: L1210, 72 h; procedure, shortened: as §1
Mus musculus [2] = assay: Toxicity in DBA2 mouse assessed as change in color and texture of liver at 75 mg/kg, ip administered once daily on day 1, 5, 9, 13, 17; format: organism-based; set-up: dose 75 mg/kg, route intraperitoneal; conditions: in vivo
Procedure, shortened: (§2)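 Healthy, non-tumor-bearing female DBA2 mice given 75 mg/kg on days 1, 5, 9, 13 and 17. Toxicity was judged at the end of the experiment from body weight change, blood cell counts, and the gross color and texture of the kidneys, liver and spleen.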

HOP-62 = assay: Cytotoxicity against human HOP62 cells; format: functional
COLO 205 = assay: Cytotoxicity against human COLO205 cells; format: functional
LOX IMVI = assay: Cytotoxicity against human LOXIMVI cells; format: functional
SN12C = assay: Cytotoxicity against human SN12C cells; format: functional
UACC-62 = assay: Cytotoxicity against human UACC62 cells; format: functional
M14 = assay: Cytotoxicity against human M14 cells; format: functional
SW-620 = assay: Cytotoxicity against human SW620 cells; format: functional
K562 = assay: Cytotoxicity against human K562 cells; format: functional
RPMI-8226 = assay: Cytotoxicity against human RPMI8226 cells; format: functional
DU-145 = assay: Cytotoxicity against human DU145 cells; format: functional
HOP-92 = assay: Cytotoxicity against human HOP92 cells; format: functional
MCF7 = assay: Cytotoxicity against human MCF7 cells; format: functional
NCI-H322M = assay: Cytotoxicity against human NCI-H322M cells; format: functional
MDA-MB-468 = assay: Cytotoxicity against human MDA-MB-468 cells; format: functional
MDA-MB-231 = assay: Cytotoxicity against human MDA-MB-231 cells; format: functional
ACHN = assay: Cytotoxicity against human ACHN cells; format: functional
MDA-MB-435 [3] = assay: Cytotoxicity against human MDA-MB-435 cells; format: functional, cell-based
[4] = Cytotoxicity against human RXF 393NL cells; format: functional
TK-10 = assay: Cytotoxicity against human TK10 cells; format: functional
SK-MEL-5 = assay: Cytotoxicity against human SK-MEL-5 cells; format: functional
HCT-116 = assay: Cytotoxicity against human HCT116 cells; format: functional
SK-MEL-2 = assay: Cytotoxicity against human SK-MEL-2 cells; format: functional
Mus musculus [5] = assay: Toxicity in DBA2 mouse assessed as change in body weight at 75 mg/kg, ip administered once daily on day 1, 5, 9, 13, 17; format: organism-based; set-up: dose 75 mg/kg, route intraperitoneal; conditions: in vivo; procedure, shortened: as §2
L1210 [6] = assay: Antitumor activity against mouse L1210 cells xenografted in DBA2 mouse assessed as reduction in tumor volume at 75 mg/kg, ip administered once daily on day 1, 3, 5, 7, 9, 11, 13, 15, 17 measured on day 19 relative to control; format: functional; set-up: scale not given: the % may be the effect or the level left; conditions: route intraperitoneal
Procedure, shortened: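 Female DBA2 mice were inoculated with L1210 leukemia cells on the right flank. Compound was given ip at 75 mg/kg once on each of days 1, 3, 5, 7, 9, 11, 13, 15 and 17 after inoculation, in 100 µL injections; controls got vehicle alone. Tumor volume was compared with vehicle controls on day 19.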

NCI-H522 = assay: Cytotoxicity against human NCI-H522 cells; format: functional
A549 = assay: Cytotoxicity against human A549 cells; format: functional
PC-3 = assay: Cytotoxicity against human PC3 cells; format: functional
KM12 = assay: Cytotoxicity against human KM12 cells; format: functional
HCC 2998 = assay: Cytotoxicity against human HCC2998 cells; format: functional
IGROV-1 = assay: Cytotoxicity against human IGROV1 cells; format: functional
OVCAR-4 = assay: Cytotoxicity against human OVCAR4 cells; format: functional
786-0 = assay: Cytotoxicity against human 786-0 cells; format: functional
NCI-H460 = assay: Cytotoxicity against human NCI-H460 cells; format: functional
NCI-H226 = assay: Cytotoxicity against human NCI-H226 cells; format: functional; conditions: NCI-H226, read-out: pGI50 (converted)
BT-549 = assay: Cytotoxicity against human BT549 cells; format: functional
OVCAR-5 = assay: Cytotoxicity against human OVCAR5 cells; format: functional
UACC-257 = assay: Cytotoxicity against human UACC257 cells; format: functional; conditions: UACC-257, read-out: pGI50 (converted)
HT-29 = assay: Cytotoxicity against human HT-29 cells; format: functional
CCRF-CEM = assay: Cytotoxicity against human CCRF-CEM cells; format: functional
MOLT-4 = assay: Cytotoxicity against human MOLT4 cells; format: functional
HL-60 = assay: Cytotoxicity against human HL60 cells; format: functional
Mus musculus [7] = assay: Toxicity in DBA2 mouse assessed as change in blood cell count at 75 mg/kg, ip administered once daily on day 1, 5, 9, 13, 17; format: organism-based; set-up: dose 75 mg/kg, route intraperitoneal; conditions: in vivo; procedure, shortened: as §2
Mus musculus [8] = assay: Toxicity in DBA2 mouse assessed as change in color and texture of spleen at 75 mg/kg, ip administered once daily on day 1, 5, 9, 13, 17; format: organism-based; set-up: dose 75 mg/kg, route intraperitoneal; conditions: in vivo; procedure, shortened: as §2
CAKI-1 = assay: Cytotoxicity against human Caki1 cells; format: functional
[9] = Cytotoxicity against human Hs 578T cells; format: functional
OVCAR-8 = assay: Cytotoxicity against human OVCAR8 cells; format: functional
SK-OV-3 = assay: Cytotoxicity against human SKOV3 cells; format: functional
OVCAR-3 = assay: Cytotoxicity against human OVCAR3 cells; format: functional
A498 = assay: Cytotoxicity against human A498 cells; format: functional
UO-31 = assay: Cytotoxicity against human UO31 cells; format: functional
SK-MEL-28 = assay: Cytotoxicity against human SK-MEL-28 cells; format: functional; conditions: SK-MEL-28, read-out: pGI50 (converted)
EKVX = assay: Cytotoxicity against human EKVX cells; format: functional
NCI/ADR-RES = assay: Cytotoxicity against human NCI/ADR-RES cells; format: functional
HCT-15 = assay: Cytotoxicity against human HCT15 cells; format: functional
U-251 = assay: Cytotoxicity against human U251 cells; format: functional
SF-268 = assay: Cytotoxicity against human SF268 cells; format: functional
SF-295 = assay: Cytotoxicity against human SF295 cells; format: functional
Mus musculus [10] = assay: Toxicity in DBA2 mouse assessed as change in color and texture of kidney at 75 mg/kg, ip administered once daily on day 1, 5, 9, 13, 17; format: organism-based; set-up: dose 75 mg/kg, route intraperitoneal; conditions: in vivo; procedure, shortened: as §2
A10 = assay: Disruption of microtubule organization in rat A10 cells assessed as loss of interphase microtubules; format: functional, cell-based
[11] = Aqueous solubility of the compound after 6 hrs; format: physicochemical
Procedure, shortened: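 Solubility was measured with a modified filter-plate protocol, assay maximum 500 µM. Each compound had its own standard curve, diluted into 80:20 aqueous buffer:acetonitrile at 5% DMSO (v/v) final. The aqueous sample was mixed 6 h and centrifuged. Supernatant absorbance gave concentration from the standard curve.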

NCI-H23 = assay: Cytotoxicity against human NCI-H23 cells; format: functional
MDA-MB-435 [12] = assay: Ratio of EC50 for disruption of interphase microtubule organization in rat A10 cells to IC50 for human MDA-MB-435 cells; format: functional

- IC50 (B16): 17500 nM
- IC50 (L1210 [1]): 3900 nM
SMILES: COc1ccc(/C=C(/c2cc(OC)c(OC)c(OC)c2)C(C)O)cc1 (stereo unspecified)

- IC50 (B16): > 100000 nM
- IC50 (L1210 [1]): > 100000 nM
SMILES: COc1cc(/C(=C/c2ccc(Br)cc2)C(C)O)cc(OC)c1OC (stereo unspecified)

- IC50 (B16): > 100000 nM
- IC50 (L1210 [1]): > 100000 nM
SMILES: COc1cc(/C(=C/c2ccccc2)C(C)O)cc(OC)c1OC (stereo unspecified)

- IC50 (B16): > 100000 nM
- IC50 (L1210 [1]): > 100000 nM
SMILES: COc1cc(/C(=C/c2ccc([N+](=O)[O-])cc2)C(C)O)cc(OC)c1OC (stereo unspecified)

- IC50 (B16): 16100 nM
- IC50 (L1210 [1]): 4100 nM
- EC50 (A10): 21200 nM
- solubility at 6 h [11]: 479 µM (≈ 173 µg/mL)
SMILES: COc1ccc(/C=C(/c2cc(OC)c(OC)c(OC)c2)C(C)O)cc1O (stereo unspecified)
- Activity (Mus musculus [2]): Non-toxic
- GI50 (HOP-62): 4070 nM
- GI50 (COLO 205): 27500 nM
- GI50 (LOX IMVI): 891 nM
- GI50 (SN12C): 6610 nM
- GI50 (UACC-62): 468 nM
- GI50 (M14): 631 nM
- GI50 (SW-620): 363 nM
- GI50 (K562): 550 nM
- GI50 (RPMI-8226): 3470 nM
- GI50 (DU-145): 1450 nM
- GI50 (HOP-92): 209 nM
- GI50 (MCF7): 389 nM
- GI50 (NCI-H322M): 3980 nM
- GI50 (MDA-MB-468): 501 nM
- GI50 (MDA-MB-231): 2140 nM
- GI50 (ACHN): 575 nM
- GI50 (MDA-MB-435 [3]): 200 nM
- IC50 (MDA-MB-435 [3]): 880 nM
- GI50 (MDA-MB-435 [3]; read-out: pGI50 (converted)): 229 nM
- GI50 [4]: 324 nM
- GI50 (TK-10): 4070 nM
- GI50 (SK-MEL-5): 417 nM
- GI50 (HCT-116): 479 nM
- GI50 (SK-MEL-2): 692 nM
- Activity (Mus musculus [5]): Non-toxic
- Activity (L1210 [6]): 50%
- GI50 (NCI-H522): 457 nM
- GI50 (A549): 3020 nM
- GI50 (PC-3): 501 nM
- GI50 (KM12): 389 nM
- GI50 (HCC 2998): 2820 nM
- GI50 (IGROV-1): 851 nM
- GI50 (OVCAR-4): 4270 nM
- GI50 (786-0): 4170 nM
- GI50 (NCI-H460): 490 nM
- GI50 (NCI-H226): > 100000 nM
- GI50 (BT-549): 813 nM
- GI50 (OVCAR-5): 5620 nM
- GI50 (UACC-257): > 100000 nM
- GI50 (HT-29): 4070 nM
- GI50 (CCRF-CEM): 2450 nM
- GI50 (MOLT-4): 4680 nM
- GI50 (HL-60): 479 nM
- Activity (Mus musculus [7]): Non-toxic
- Activity (Mus musculus [8]): Non-toxic
- GI50 (CAKI-1): 4570 nM
- GI50 [9]: 324 nM
- GI50 (OVCAR-8): 1320 nM
- GI50 (SK-OV-3): 1020 nM
- GI50 (OVCAR-3): 245 nM
- GI50 (A498): 759 nM
- GI50 (UO-31): 2340 nM
- GI50 (SK-MEL-28): > 100000 nM
- GI50 (EKVX): 5620 nM
- GI50 (NCI/ADR-RES): 447 nM
- GI50 (HCT-15): 617 nM
- GI50 (U-251): 575 nM
- GI50 (SF-268): 1000 nM
- GI50 (SF-295): 1860 nM
- Activity (Mus musculus [10]): Non-toxic
- GI50 (NCI-H23): 3720 nM
- Ratio (MDA-MB-435 [12]): 24

- IC50 (B16): > 100000 nM
- IC50 (L1210 [1]): > 100000 nM
SMILES: COc1cc(/C(=C/c2ccc(Cl)cc2)C(C)O)cc(OC)c1OC (stereo unspecified)

- IC50 (B16): > 100000 nM
- IC50 (L1210 [1]): > 100000 nM
SMILES: COc1ccc(OC)c(/C=C(/c2cc(OC)c(OC)c(OC)c2)C(C)O)c1 (stereo unspecified)

- IC50 (B16): > 100000 nM
- IC50 (L1210 [1]): 69000 nM
SMILES: COc1ccc(/C=C(/c2cc(OC)c(OC)c(OC)c2)C(C)O)cc1OC (stereo unspecified)

- IC50 (B16): 51500 nM
- IC50 (L1210 [1]): 18500 nM
SMILES: COc1cc(/C(=C/c2ccc(Cl)c(Cl)c2)C(C)O)cc(OC)c1OC (stereo unspecified)

- IC50 (B16): > 100000 nM
- IC50 (L1210 [1]): 67500 nM
SMILES: COc1ccc(/C=C(/c2cc(OC)c(OC)c(OC)c2)C(C)O)cc1[N+](=O)[O-] (stereo unspecified)

- IC50 (B16): > 100000 nM
- IC50 (L1210 [1]): 33500 nM
SMILES: COc1cc(/C(=C/c2ccc(C)cc2)C(C)O)cc(OC)c1OC (stereo unspecified)

- IC50 (B16): > 100000 nM
- IC50 (L1210 [1]): > 100000 nM
SMILES: COc1cc(/C(=C/c2cccc([N+](=O)[O-])c2)C(C)O)cc(OC)c1OC (stereo unspecified)

- IC50 (B16): 84000 nM
- IC50 (L1210 [1]): 51500 nM
SMILES: COc1cc(/C=C(/c2cc(OC)c(OC)c(OC)c2)C(C)O)cc(OC)c1OC (stereo unspecified)
